Source: ChEMBL document CHEMBL1149790, “Synthesis of some novel thiourea derivatives obtained from 5-[(4-aminophenoxy)methyl]-4-alkyl/aryl-2,4-dihydro-3H-1,2,4-triazole-3-thiones and evaluation as antiviral/anti-HIV and anti-tuberculosis agents” (Eur J Med Chem, 2008)
In brackets after ≈: the same amount, converted by molar mass.

Columns and labels:
Human respirovirus 3 = assay: Antiviral activity against Parainfluenza 3 virus in african green monkey Vero cells assessed as reduction of virus-induced cytopathogenicity; format: functional
Outline: (§1)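 Confluent cell monolayers (E6SM, HEL, HeLa or Vero, per line) inoculated with 100 CCID50 virus; 1 h adsorption, residual virus removed, then incubated with compound at 400, 200, 100 … µg/ml. Cytopathicity scored once complete in untreated virus controls; MIC = concentration inhibiting virus-induced cytopathicity.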

[1] = Cytotoxicity against human MT4 cells by MTT assay; format: cell-based
Outline: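 Mock-infected MT-4 cells (6 × 10⁵ cells/ml) with serial five-fold compound dilutions in triplicate; MTT reduction read at 540 and 690 nm after 5 days, median OD of three wells; CC50 = concentration reducing OD540 of mock-infected control by 50%.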

Vero = assay: Cytotoxicity against african green monkey Vero cells; format: cell-based; details: chlorocebus sabaeus
Outline: (§2)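 Uninfected cell cultures exposed to test compounds alongside antiviral assays; minimum cytotoxic concentration (MCC) = concentration causing a microscopically detectable alteration of cell morphology.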

[2] = Cytotoxicity against human E6SM cells; format: cell-based; details: E6SM cells; outline: as §2
Human alphaherpesvirus 1 [3] = assay: Antiviral activity against HSV1 KOS in human HEL cells assessed as reduction of virus-induced cytopathogenicity; format: functional; details: Human alphaherpesvirus 1, KOS; outline: as §1
Punta Toro virus = assay: Antiviral activity against Punta Toro virus in african green monkey Vero cells assessed as reduction of virus-induced cytopathogenicity; format: functional; outline: as §1
Human alphaherpesvirus 1 [4] = assay: Antiviral activity against HSV1 KOS in human E6SM cells assessed as reduction of virus-induced cytopathogenicity; format: functional; details: Human alphaherpesvirus 1, KOS; outline: as §1
[5] = system: Vesicular stomatitis virus; assay: Antiviral activity against in Vesicular stomatitis virus in human E6SM cells assessed as reduction of virus-induced cytopathogenicity; format: functional; outline: as §1
Human alphaherpesvirus 2 [6] = assay: Antiviral activity against HSV2 G in human HEL cells assessed as reduction of virus-induced cytopathogenicity; format: functional; details: Human alphaherpesvirus 2, G; outline: as §1
Human alphaherpesvirus 1 [7] = assay: Antiviral activity against thymidine kinase deficient and acyclovir resistant HSV1 KOS in human E6SM cells assessed as reduction of virus-induced cytopathogenicity; format: functional; details: Human alphaherpesvirus 1, KOS; outline: as §1
[8] = Cytotoxicity against human HEL cells assessed as alteration of cell morphology; format: cell-based; outline: as §2
[9] = system: Respiratory syncytial virus; assay: Antiviral activity against respiratory syncytial virus in human HeLa cells assessed as inhibition of virus-induced cytopathogenicity; format: functional; outline: as §1
[10] = Cytotoxicity against human HeLa cells; format: cell-based; outline: as §2
[11] = system: Human immunodeficiency virus 1; assay: Antiviral activity against HIV1 3B in human MT4 cells assessed as protection against virus-induced cytopathogenicity by MTT assay; format: functional, organism-based; set-up: Activity: concentration or dose not given beside the values; details: for IC50: Human immunodeficiency virus 1, 3B, MT4
Outline: (§3)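 MT-4 cells at 6 × 10⁵ cells/ml infected with HIV-1 IIIB or HIV-2 ROD at 100–300 CCID50; compounds in serial five-fold dilutions, triplicate mock- and virus-infected wells. MTT viability read at 540 and 690 nm after 5 days, median OD of three wells; EC50 = 50% protection from viral cytopathic effect.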

Human alphaherpesvirus 1 [12] = assay: Antiviral activity against thymidine kinase deficient and acyclovir resistant HSV1 KOS in human HEL cells assessed as reduction of virus-induced cytopathogenicity; format: functional; details: Human alphaherpesvirus 1, KOS; outline: as §1
Coxsackievirus B4 [13] = assay: Antiviral activity against Coxsackie virus B4 in human HeLa cells assessed as inhibition of virus-induced cytopathogenicity; format: functional; details: Enterovirus B; outline: as §1
[14] = system: Vesicular stomatitis virus; assay: Antiviral activity against in Vesicular stomatitis virus in human HEL cells assessed as reduction of virus-induced cytopathogenicity; format: functional; outline: as §1
Sindbis virus = assay: Antiviral activity against Sindbis virus in african green monkey Vero cells assessed as reduction of virus-induced cytopathogenicity; format: functional; outline: as §1
[15] = system: Mammalian orthoreovirus 1; assay: Antiviral activity against Reo virus 1 in african green monkey Vero cells assessed as reduction of virus-induced cytopathogenicity; format: functional; outline: as §1
Coxsackievirus B4 [16] = assay: Antiviral activity against Coxsackie virus B4 in african green monkey Vero cells assessed as reduction of virus-induced cytopathogenicity; format: functional; details: Enterovirus B; outline: as §1
[17] = system: Human immunodeficiency virus 2; assay: Antiviral activity against HIV2 ROD in human MT4 cells assessed as protection against virus-induced cytopathogenicity by MTT assay; format: functional, organism-based; set-up: Activity: concentration or dose not given beside the values; details: for IC50: Human immunodeficiency virus 2, ROD, MT4; outline: as §3
Human alphaherpesvirus 2 [18] = assay: Antiviral activity against HSV2 G in human E6SM cells assessed as reduction of virus-induced cytopathogenicity; format: functional; details: Human alphaherpesvirus 2, G; outline: as §1
[19] = system: Vesicular stomatitis virus; assay: Antiviral activity against vesicular stomatitis virus in human HeLa cells assessed as inhibition of virus-induced cytopathogenicity; format: functional; outline: as §1

SMILES | MIC (Human respirovirus 3) [µg/mL] | CC50 [1] [µg/mL] | Activity (Vero) | MCC [2] [µg/mL] | MIC (Human alphaherpesvirus 1 [3]) [µg/mL] | MIC (Punta Toro virus) [µg/mL] | MIC (Human alphaherpesvirus 1 [4]) [µg/mL] | MIC [5] [µg/mL] | MIC (Human alphaherpesvirus 2 [6]) [µg/mL] | MIC (Human alphaherpesvirus 1 [7]) [µg/mL] | MCC [8] [µg/mL] | MIC [9] [µg/mL] | MCC [10] [µg/mL] | Activity [11] [%] | IC50 [11] [µg/mL] | MIC (Human alphaherpesvirus 1 [12]) [µg/mL] | MIC (Coxsackievirus B4 [13]) [µg/mL] | MIC [14] [µg/mL] | MIC (Sindbis virus) [µg/mL] | MIC [15] [µg/mL] | other results
C=CCn1c(-c2ccc(NC(=S)NC)cc2)n[nH]c1=S | > 80 | 80.9 (≈ 265 µM) | >= 80 ug ml-1 | 400 | 240 (≈ 786 µM) | > 80 | 240 (≈ 786 µM) | > 80 | 240 (≈ 786 µM) | 240 (≈ 786 µM) | 400 | > 80 | 400 | 9 | > 80.9 | 240 (≈ 786 µM) | > 80 | > 80 | > 80 | > 80 | MIC (Coxsackievirus B4 [16]): > 80 µg/mL; Activity [17]: 0%; IC50 [17]: > 80.9 µg/mL; MIC (Human alphaherpesvirus 2 [18]): 240 µg/mL (≈ 786 µM); MIC [19]: > 80 µg/mL
CCNC(=S)Nc1ccc(-c2n[nH]c(=S)n2C)cc1 | > 80 | 82.4 (≈ 281 µM) | 400 µg/mL | ≥ 400 | 240 (≈ 818 µM) | > 80 | 240 (≈ 818 µM) | > 400 | 240 (≈ 818 µM) | 240 (≈ 818 µM) | ≥ 400 | > 80 | 400 | 3 | > 82.4 | 240 (≈ 818 µM) | > 80 | > 400 | > 80 | > 80 | MIC (Coxsackievirus B4 [16]): > 80 µg/mL; Activity [17]: 0%; IC50 [17]: > 82.4 µg/mL; MIC (Human alphaherpesvirus 2 [18]): 240 µg/mL (≈ 818 µM); MIC [19]: > 80 µg/mL
CCCCCCNC(=S)Nc1ccc(-c2n[nH]c(=S)n2-c2ccccc2)cc1 | > 80 | 3.99 (≈ 9.69 µM) | 400 µg/mL | ≥ 16 | > 16 | > 80 | > 16 | > 16 | > 16 | > 16 | ≥ 16 | > 80 | 400 | 16 | > 3.99 | > 16 | > 80 | > 16 | > 80 | > 80 | MIC (Coxsackievirus B4 [16]): > 80 µg/mL; Activity [17]: 3%; IC50 [17]: > 3.99 µg/mL; MIC (Human alphaherpesvirus 2 [18]): > 16 µg/mL; MIC [19]: > 80 µg/mL
S=C(Nc1ccc(Cl)cc1)Nc1ccc(-c2n[nH]c(=S)n2-c2ccccc2)cc1 | > 16 | 10.3 (≈ 23.5 µM) | >= 16 ug ml-1 | ≥ 16 | > 16 | > 16 | > 16 | > 16 | > 16 | > 16 | ≥ 16 | > 16 | 80 | 4.5 | > 10.3 | > 16 | > 16 | > 16 | > 16 | > 16 | MIC (Coxsackievirus B4 [16]): > 16 µg/mL; Activity [17]: 31%; IC50 [17]: > 10.3 µg/mL; MIC (Human alphaherpesvirus 2 [18]): > 16 µg/mL; MIC [19]: > 16 µg/mL
C=CCNC(=S)Nc1ccc(-c2nnc(SCc3ccc(Cl)cc3Cl)n2C)cc1 | > 16 | 116 (≈ 250 µM) | 80 µg/mL | 80 | > 16 | > 16 | > 16 | > 16 | > 16 | > 16 | 80 | > 80 | 400 | 0.5 | > 116 | > 16 | > 80 | > 16 | > 16 | > 16 | MIC (Coxsackievirus B4 [16]): > 16 µg/mL; Activity [17]: 5%; IC50 [17]: > 116 µg/mL; MIC (Human alphaherpesvirus 2 [18]): > 16 µg/mL; MIC [19]: > 80 µg/mL
CCCCCCNC(=S)Nc1ccc(-c2n[nH]c(=S)n2C)cc1 | > 16 | 8.82 (≈ 25.2 µM) | 80 µg/mL | 400 | 48 (≈ 137 µM) | > 16 | 48 (≈ 137 µM) | > 80 | 48 (≈ 137 µM) | 48 (≈ 137 µM) | 400 | > 16 | 80 | 8 | > 8.82 | 48 (≈ 137 µM) | > 16 | > 80 | > 16 | > 16 | MIC (Coxsackievirus B4 [16]): > 16 µg/mL; Activity [17]: 0%; IC50 [17]: > 8.82 µg/mL; MIC (Human alphaherpesvirus 2 [18]): 48 µg/mL (≈ 137 µM); MIC [19]: > 16 µg/mL
C=CCNC(=S)Nc1ccc(-c2n[nH]c(=S)n2C)cc1 | > 80 | 78.2 (≈ 256 µM) | 400 µg/mL | 400 | 240 (≈ 786 µM) | > 80 | 240 (≈ 786 µM) | > 80 | 240 (≈ 786 µM) | 240 (≈ 786 µM) | 400 | > 80 | 400 | 9.5 | > 78.2 | 240 (≈ 786 µM) | > 80 | > 80 | > 80 | > 80 | MIC (Coxsackievirus B4 [16]): > 80 µg/mL; Activity [17]: 1%; IC50 [17]: > 78.2 µg/mL; MIC (Human alphaherpesvirus 2 [18]): 240 µg/mL (≈ 786 µM); MIC [19]: > 80 µg/mL
